Source: ChEMBL document CHEMBL5705890, “Antitumor activity of an allosteric inhibitor of centromere-associated protein-E” (Proc Natl Acad Sci U S A, 2010)

Assays:
MES-SA = experiment: Anticancer activity against human MES-SA cells assessed as cell growth inhibition measured after 72 hrs by DAPI staining based analysis; assay type: functional
BHT-101 = experiment: Anticancer activity against human BHT-101 cells assessed as cell growth inhibition measured after 72 hrs by DAPI staining based analysis; assay type: functional
Summary of the method: (§1)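 Cells were seeded, and DNA content at 24 h after seeding (T0) was read by imaging of fixed, DAPI-stained cells. Cells were then exposed to a range of drug concentrations for a further 72 h (T72) and DNA content was read again. T72 values were normalized to T0, and GI50 was taken from curve fits as the concentration giving 50% growth inhibition relative to T0 and Ymax.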

NCI-H292 [1] = experiment: Anticancer activity against human NCI-H292 cells assessed as cell growth inhibition measured after 72 hrs by DAPI staining based analysis; assay type: functional
A204 = experiment: Anticancer activity against human A204 cells assessed as cell doubling measured for 72 hrs by DAPI staining based analysis; assay type: functional
NCI-H460 = experiment: Antitumor activity against human NCI-H460 cells in xenograft model assessed as tumor growth delay at 62.5 mg/kg relative to control; assay type: functional
JEG-3 [2] = experiment: Anticancer activity against human JEG-3 cells assessed as cell growth inhibition measured after 72 hrs by DAPI staining based analysis; assay type: functional
SF-295 = experiment: Anticancer activity against human SF-295 cells assessed as cell growth inhibition measured after 72 hrs by DAPI staining based analysis; assay type: functional
SK-MEL3 = experiment: Anticancer activity against human SK-MEL3 cells assessed as cell growth inhibition measured after 72 hrs by DAPI staining based analysis; assay type: functional
[3] = Anticancer activity against human MV-522 cells assessed as cell growth inhibition measured after 72 hrs by DAPI staining based analysis; assay type: functional; conditions: MV522
HCC 2998 = experiment: Anticancer activity against human HCC 2998 cells assessed as cell doubling measured for 72 hrs by DAPI staining based analysis; assay type: functional
HMCB cell line = experiment: Anticancer activity against human HMCB cells assessed as cell doubling measured for 72 hrs by DAPI staining based analysis; assay type: functional
CCF-STTG1 = experiment: Anticancer activity against human CCF-STTG1 cells assessed as cell growth inhibition measured after 72 hrs by DAPI staining based analysis; assay type: functional; summary of the method: as §1
SW780 = experiment: Anticancer activity against human SW780 cells assessed as cell growth inhibition measured after 72 hrs by DAPI staining based analysis; assay type: functional
UACC-257 = experiment: Anticancer activity against human UACC-257 cells assessed as cell doubling measured for 72 hrs by DAPI staining based analysis; assay type: functional
JEG-3 [4] = experiment: Anticancer activity against human JEG-3 cells assessed as cell doubling measured for 72 hrs by DAPI staining based analysis; assay type: functional
[5] = system: KATO III stomach cancer cell line; experiment: Anticancer activity against human KATO III stomach cancer cell line cells assessed as cell doubling measured for 72 hrs by DAPI staining based analysis; assay type: functional
SCaBER = experiment: Anticancer activity against human SCaBER cells assessed as cell doubling measured for 72 hrs by DAPI staining based analysis; assay type: functional
A 172 = experiment: Anticancer activity against human A-172 cells assessed as cell doubling measured for 72 hrs by DAPI staining based analysis; assay type: functional
NCI-N87 = experiment: Anticancer activity against human NCI-N87 cells assessed as cell doubling measured for 72 hrs by DAPI staining based analysis; assay type: functional
SAOS-2 = experiment: Anticancer activity against human SAOS-2 cells assessed as cell doubling measured for 72 hrs by DAPI staining based analysis; assay type: functional
[6] = Anticancer activity against human MJ cells assessed as cell growth inhibition measured after 72 hrs by DAPI staining based analysis; assay type: functional
RPMI-2650 = experiment: Anticancer activity against human RPMI-2650 cells assessed as cell growth inhibition measured after 72 hrs by DAPI staining based analysis; assay type: functional
HCT-15 = experiment: Anticancer activity against human HCT-15 cells assessed as cell doubling measured for 72 hrs by DAPI staining based analysis; assay type: functional
SW1990 = experiment: Anticancer activity against human SW1990 cells assessed as cell doubling measured for 72 hrs by DAPI staining based analysis; assay type: functional
NCI-H292 [7] = experiment: Anticancer activity against human NCI-H292 cells assessed as cell doubling measured for 72 hrs by DAPI staining based analysis; assay type: functional
CAL-62 = experiment: Anticancer activity against human CAL-62 cells assessed as cell doubling measured for 72 hrs by DAPI staining based analysis; assay type: functional
SNU-398 = experiment: Anticancer activity against human SNU-398 cells assessed as cell doubling measured for 72 hrs by DAPI staining based analysis; assay type: functional
SW-620 = experiment: Anticancer activity against human SW620 cells assessed as cell growth inhibition measured after 72 hrs by DAPI staining based analysis; assay type: functional
[8] = target: Centromere-associated protein E (Homo sapiens, UniProt Q02224, I182L/K184T/T183A); experiment: Binding affinity to human CENP-E I182L/T183A/K184T mutant assessed as inhibition constant
Centromere-associated protein E, sequence (Q02224 whole entry I182L/T183A/K184T): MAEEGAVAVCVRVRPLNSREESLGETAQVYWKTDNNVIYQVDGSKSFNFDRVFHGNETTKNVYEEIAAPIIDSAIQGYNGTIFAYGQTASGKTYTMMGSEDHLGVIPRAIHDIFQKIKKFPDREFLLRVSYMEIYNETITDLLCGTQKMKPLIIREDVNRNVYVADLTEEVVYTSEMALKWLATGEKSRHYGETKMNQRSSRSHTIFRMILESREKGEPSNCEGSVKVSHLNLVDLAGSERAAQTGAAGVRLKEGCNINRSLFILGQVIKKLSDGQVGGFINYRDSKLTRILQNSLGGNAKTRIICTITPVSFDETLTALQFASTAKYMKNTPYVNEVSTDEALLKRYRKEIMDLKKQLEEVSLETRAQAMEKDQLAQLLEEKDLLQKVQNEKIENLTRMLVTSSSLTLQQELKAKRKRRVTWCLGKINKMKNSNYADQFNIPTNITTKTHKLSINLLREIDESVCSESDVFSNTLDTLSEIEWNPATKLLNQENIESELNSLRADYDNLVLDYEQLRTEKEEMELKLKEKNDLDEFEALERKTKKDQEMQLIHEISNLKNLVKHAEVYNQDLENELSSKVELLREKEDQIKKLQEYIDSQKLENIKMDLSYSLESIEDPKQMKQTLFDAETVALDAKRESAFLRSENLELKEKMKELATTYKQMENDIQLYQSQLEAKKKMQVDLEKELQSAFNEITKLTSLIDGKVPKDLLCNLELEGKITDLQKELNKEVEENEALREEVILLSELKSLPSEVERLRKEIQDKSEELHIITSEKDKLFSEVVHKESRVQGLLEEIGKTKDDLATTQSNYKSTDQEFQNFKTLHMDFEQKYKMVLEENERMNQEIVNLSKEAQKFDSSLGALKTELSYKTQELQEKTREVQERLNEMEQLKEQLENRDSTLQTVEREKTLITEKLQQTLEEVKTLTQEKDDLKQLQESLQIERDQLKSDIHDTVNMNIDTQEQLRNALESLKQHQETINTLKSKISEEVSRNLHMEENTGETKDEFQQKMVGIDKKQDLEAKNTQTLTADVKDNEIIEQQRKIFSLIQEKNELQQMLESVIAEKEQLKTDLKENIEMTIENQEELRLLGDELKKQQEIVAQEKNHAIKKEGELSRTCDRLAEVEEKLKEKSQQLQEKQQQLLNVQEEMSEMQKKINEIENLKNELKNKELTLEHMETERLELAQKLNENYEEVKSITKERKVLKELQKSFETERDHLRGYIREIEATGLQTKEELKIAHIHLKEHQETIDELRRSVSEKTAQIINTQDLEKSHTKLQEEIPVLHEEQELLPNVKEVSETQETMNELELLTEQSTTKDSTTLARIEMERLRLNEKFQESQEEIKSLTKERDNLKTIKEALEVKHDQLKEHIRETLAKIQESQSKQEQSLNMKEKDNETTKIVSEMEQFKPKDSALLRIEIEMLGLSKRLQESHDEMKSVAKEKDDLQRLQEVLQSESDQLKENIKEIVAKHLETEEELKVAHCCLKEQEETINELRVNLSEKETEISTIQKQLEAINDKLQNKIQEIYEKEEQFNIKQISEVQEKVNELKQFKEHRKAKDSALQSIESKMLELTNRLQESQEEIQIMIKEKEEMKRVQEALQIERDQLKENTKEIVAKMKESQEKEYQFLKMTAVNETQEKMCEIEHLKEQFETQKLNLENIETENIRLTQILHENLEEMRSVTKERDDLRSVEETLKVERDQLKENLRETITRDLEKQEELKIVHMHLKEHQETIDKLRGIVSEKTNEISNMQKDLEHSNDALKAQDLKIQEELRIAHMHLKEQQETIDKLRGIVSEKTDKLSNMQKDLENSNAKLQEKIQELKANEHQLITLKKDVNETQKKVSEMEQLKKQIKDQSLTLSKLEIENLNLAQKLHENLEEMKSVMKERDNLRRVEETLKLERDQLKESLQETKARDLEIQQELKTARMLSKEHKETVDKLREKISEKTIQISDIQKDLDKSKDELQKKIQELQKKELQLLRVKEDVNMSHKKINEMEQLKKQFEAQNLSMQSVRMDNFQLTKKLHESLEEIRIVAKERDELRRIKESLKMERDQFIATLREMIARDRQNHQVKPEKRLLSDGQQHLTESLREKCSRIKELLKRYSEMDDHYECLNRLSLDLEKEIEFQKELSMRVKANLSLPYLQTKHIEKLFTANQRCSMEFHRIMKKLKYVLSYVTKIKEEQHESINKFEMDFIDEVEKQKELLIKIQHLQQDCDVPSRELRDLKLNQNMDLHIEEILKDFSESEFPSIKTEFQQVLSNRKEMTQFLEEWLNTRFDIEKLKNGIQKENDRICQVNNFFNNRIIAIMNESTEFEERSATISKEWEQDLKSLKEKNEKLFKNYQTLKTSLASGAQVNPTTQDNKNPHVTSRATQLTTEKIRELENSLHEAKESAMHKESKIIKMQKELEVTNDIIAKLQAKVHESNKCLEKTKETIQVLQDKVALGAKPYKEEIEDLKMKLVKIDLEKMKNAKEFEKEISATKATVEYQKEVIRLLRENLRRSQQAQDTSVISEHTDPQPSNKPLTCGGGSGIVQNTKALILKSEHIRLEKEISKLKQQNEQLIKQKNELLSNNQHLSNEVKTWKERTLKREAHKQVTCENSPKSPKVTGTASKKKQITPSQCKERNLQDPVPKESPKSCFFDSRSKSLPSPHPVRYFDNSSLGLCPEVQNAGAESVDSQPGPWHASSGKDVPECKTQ

SHP77 = experiment: Anticancer activity against human SHP77 cells assessed as cell growth inhibition measured after 72 hrs by DAPI staining based analysis; assay type: functional
CGTH-W-1 = experiment: Anticancer activity against human CGTH-W-1 cells assessed as cell growth inhibition measured after 72 hrs by DAPI staining based analysis; assay type: functional; summary of the method: as §1
NCI-H661 = experiment: Anticancer activity against human NCI-H661 cells assessed as cell doubling measured for 72 hrs by DAPI staining based analysis; assay type: functional
OVCAR-4 = experiment: Anticancer activity against human OVCAR-4 cells assessed as cell doubling measured for 72 hrs by DAPI staining based analysis; assay type: functional
[9] = Anticancer activity against human CML-T1 cells assessed as cell growth inhibition measured after 72 hrs by DAPI staining based analysis; assay type: functional; summary of the method: as §1
COLO 201 = experiment: Anticancer activity against human COLO201 cells assessed as cell growth inhibition measured after 72 hrs by DAPI staining based analysis; assay type: functional
Summary of the method: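 Cells seeded, DAPI-stained DNA content of fixed cells read by imaging 24 h after seeding (T0), and again after a further 72 h exposure to a range of drug concentrations (T72). T72 values were normalized to T0. Curve fits gave the concentration producing 50% growth inhibition relative to T0 and Ymax (GI50).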

HOS = experiment: Anticancer activity against human HOS cells assessed as cell growth inhibition measured after 72 hrs by DAPI staining based analysis; assay type: functional
SJRH30 = experiment: Anticancer activity against human SJRH30 cells assessed as cell doubling measured for 72 hrs by DAPI staining based analysis; assay type: functional
[10] = system: KATO III stomach cancer cell line; experiment: Anticancer activity against human KATO III stomach cancer cell line cells assessed as cell growth inhibition measured after 72 hrs by DAPI staining based analysis; assay type: functional
SK-N-DZ = experiment: Anticancer activity against human SK-N-DZ cells assessed as cell doubling measured for 72 hrs by DAPI staining based analysis; assay type: functional
MDA-MB-435 = experiment: Anticancer activity against human MDA-MB-435 cells assessed as cell doubling measured for 72 hrs by DAPI staining based analysis; assay type: functional
BT-474 = experiment: Anticancer activity against human BT-474 cells assessed as cell doubling measured for 72 hrs by DAPI staining based analysis; assay type: functional
J82 = experiment: Anticancer activity against human J82 cells assessed as cell growth inhibition measured after 72 hrs by DAPI staining based analysis; assay type: functional

CC(C)Oc1ccc(C(=O)N[C@H](CNC(=O)CN(C)C)Cc2ccc(-c3cn4cccc([C@H](C)O)c4n3)cc2)cc1Cl [GSK-923295A]
GI50 (MES-SA): 65 nM | GI50 (BHT-101): 100 nM | GI50 (NCI-H292 [1]): 31 nM | Activity (A204): 1.46 | Activity (NCI-H460): 87% | GI50 (JEG-3 [2]): 25 nM | GI50 (SF-295): 35 nM | GI50 (SK-MEL3): 30 nM | GI50 [3]: 48 nM | Activity (HCC 2998): 2.76 | Activity (HMCB cell line): 2.92 | GI50 (CCF-STTG1): 24 nM | GI50 (SW780): 30 nM | Activity (UACC-257): 1.79 | Activity (JEG-3 [4]): 2.9 | Activity [5]: 2.02 | Activity (SCaBER): 2.86 | Activity (A 172): 1.84 | Activity (NCI-N87): 2.53 | Activity (SAOS-2): 1.5 | GI50 [6]: 50 nM | GI50 (RPMI-2650): 36 nM | Activity (HCT-15): 4.01 | Activity (SW1990): 1.88 | Activity (NCI-H292 [7]): 2.2 | Activity (CAL-62): 3.31 | Activity (SNU-398): 2.53 | GI50 (SW-620): 47 nM | Ki [8]: 64 nM | GI50 (SHP77): 86 nM | GI50 (CGTH-W-1): 30 nM | Activity (NCI-H661): 1.56 | Activity (OVCAR-4): 2.94 | GI50 [9]: 13 nM | GI50 (COLO 201): 24 nM | GI50 (HOS): 27 nM | Activity (SJRH30): 2.12 | GI50 [10]: 79 nM | Activity (SK-N-DZ): 1.81 | Activity (MDA-MB-435): 2.96 | Activity (BT-474): 1.17 | GI50 (J82): 114 nM
